Only some compounds are listed: those with a hit (about 3.1% of all), similar ones and a draw of the others.
NS3 helicase inh – inhibitors of HCV NS3 helicase, primary screen, biochemical, Cy5 molecular beacon fluorescence | Hepatitis C virus NS3 helicase | NS3 helicase DNA unwinding | inhibition, % at 10.9 µM | actives 0.56% (n = 290,000) | AID 1800, 2009;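 active = inhibition above the mean of all tested compounds plus 3 SD, set per campaign, cut at about 35% in these data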;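 also: 0% = DMSO wells and 100% = thioflavine S control wells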
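System: Hepatitis C virus NS3 helicase domain fragment enzyme | Reagent: Annealed dual-labelled DNA beacon duplex, ATP-started | Compound dosing: 10.9 µM single point, 0.8% DMSO | Incubation: 1 h reaction at 25 °C, ATP-initiated | Technique: Cy5 fluorescence | Evaluation: Percent inhibition from t60/t0 fluorescence ratio | Benchmarks: Low DMSO, high thioflavine S at 110 µM | Replication: Singlicate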
core dimer inh – inhibitors of HCV core protein dimerization, primary screen, biochemical, TR-FRET, high-throughput; TR-FRET GST/Flag-core106 dimerization, 1536-well; inhibition, % at 5 µM; actives 0.33% (n = 300,000);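 active = inhibition above the mean of all tested compounds plus 3 SD, set per screening campaign, cut at about 45% in these data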
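Test system: GST/Flag-tagged HCV core106 proteins; Medium: KF-containing HEPES buffer, pH 7.45, DTT, CHAPS, BSA; Times: compound-protein-antibody incubation 4 h at 22.5 °C; Detection: TR-FRET 671 and 617 nm emission; Benchmarks: wells lacking GST-core106 and wells with excess unlabelled core106.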
PHOSPHO1 inh – PubChem AID 1565; Phosphoethanolamine/phosphocholine phosphatase (Homo sapiens), Q8TCT1; recombinant PHOSPHO1, absorbance phosphatase assay; inhibition, % at 13.3 µM; actives 1.1% (n = 290,000); in the data active = inhibition above about 60%
Target sequence (Q8TCT1 whole entry, looked up): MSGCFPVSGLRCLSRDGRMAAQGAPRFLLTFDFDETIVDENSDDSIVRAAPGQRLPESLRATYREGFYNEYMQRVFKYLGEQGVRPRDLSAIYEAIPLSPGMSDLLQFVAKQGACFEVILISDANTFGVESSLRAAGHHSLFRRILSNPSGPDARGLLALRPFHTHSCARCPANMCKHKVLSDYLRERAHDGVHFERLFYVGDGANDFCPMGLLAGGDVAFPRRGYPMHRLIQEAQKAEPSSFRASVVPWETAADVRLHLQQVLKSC
VIM-2 inh – VIM-2 metallo-beta-lactamase inhibitors, primary screen, biochemical, epi-absorbance readout, Pseudomonas aeruginosa enzyme. actives 0.89% (n = 290,000). AID 1527, 2009. purified VIM-2, nitrocefin hydrolysis, epi-absorbance fluorescence. inhibition, % at 5.6 µM;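 active = inhibition above the mean of all tested compounds plus 3 SD, cutoff set per screening run, cut at about 7.5% in these data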;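 also: red hydrolysis product quenches plate fluorescence so inhibitors raise well fluorescence; 0% = enzyme with DMSO and 100% = DMSO without enzyme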
SUMO HTRF inh – inhibitors of in vitro SUMOylation cascade, primary screen, biochemical, HTRF, uHTS. HTRF SUMOylation assay, SAE1/SAE2 + UBC9. inhibition, % at 35 µM. actives 0.36% (n = 290,000); in the data active = inhibition above about 50%, passing the limit was not always enough
Target sequence (P63279 whole entry, looked up): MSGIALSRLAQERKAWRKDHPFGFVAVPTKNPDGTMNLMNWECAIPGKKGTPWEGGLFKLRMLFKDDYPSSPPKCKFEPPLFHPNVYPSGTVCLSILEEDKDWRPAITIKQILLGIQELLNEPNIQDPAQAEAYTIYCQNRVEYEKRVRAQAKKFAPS
IMP-1 inhibitor – IMP-1 metallo-beta-lactamase inhibitors, primary screen, biochemical, epi-absorbance readout, Pseudomonas aeruginosa enzyme; AID 1556, 2009; metallo-beta-lactamase IMP-1 (Pseudomonas aeruginosa); actives 0.45% (n = 290,000); purified IMP-1, nitrocefin hydrolysis, epi-absorbance fluorescence; inhibition, % at 5.6 µM;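 active = inhibition above the mean plus 3 SD of all compounds in the same screening run, cut at about 4.5% in these data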;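 also: 0% = IMP-1 with DMSO and 100% = DMSO wells lacking enzyme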
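Material – recombinant IMP-1 enzyme, purified · Amount – IMP-1 0.2 nM before substrate addition · Medium – HEPES buffer pH 7.1 with ZnSO4 and Brij 35 · Timing – 25 °C, 15 min preincubation, 25 min reaction · Measured by – plate fluorescence quenching by hydrolysis product, ex 480/em 530 nm · Read-out – percent enzyme inhibition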
NS3 helicase cf – HCV NS3 helicase inhibitors, retest, confirmation, biochemical, Cy5 molecular beacon fluorescence, triplicate | actives 31% (n = 1,600) | inhibition, % at 10.9 µM | AID 1943, 2009 | NS3 helicase DNA unwinding | shares compounds with NS3 helicase inh;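 active = inhibition above the mean of all tested compounds plus 3 SD, cutoff set per campaign, cut at about 36% in these data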
DNA FID counter – compounds displacing fluorescent DNA intercalator, artefact control for HCV NS3 helicase inhibitor project, biochemical, FID fluorescence, triplicate; shares compounds with NS3 helicase inh; DNA fluorescent intercalator displacement; inhibition, % at 7.9 µM; actives 4% (n = 1,600); AID 1945, 2009; in the data active = inhibition above about 37%;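 also: 0% = vehicle and 100% = reference compound; higher means more displacement of ethidium bromide from the DNA hairpin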
FID counter DR – compounds displacing fluorescent intercalator from DNA, dose response, counter-screen for HCV NS3 helicase inhibitor project, biochemical, fluorescence | shares compounds with NS3 helicase inh | fluorescent intercalator displacement from DNA | IC50, µM | 120 tested, under 10 active; call rule not given here
* hit, by the source's call; . = no result shown.

SMILES | NS3 helicase inh | core dimer inh | PHOSPHO1 inh | VIM-2 inh | SUMO HTRF inh | IMP-1 inhibitor | NS3 helicase cf | DNA FID counter | others
CC(C)(Oc1ccc(-c2ccco2)cc1)C(=O)O | 41* | 1 | -31 | 0 | 23 | 0 | 30 | 3
CC(=O)c1cccc(CN2CCC(n3nccc3NC(=O)c3ccc4c(c3)OCO4)CC2)c1 | -2 | 8 | 53 | -5 | -3 | 0 | . | .
COc1cc(/C=N/NC(=O)c2nonc2N)cc(OC)c1OC | 39* | 13 | 36 | -1 | 22 | -2 | -2 | 7
CC(C)c1ccc(NC(=O)c2ccccc2NC(=O)C2CCCCC2C(=O)O)cc1 (stereo unspecified) | 45* | . | 10 | 0 | 2 | 2 | 48* | -52
CC(=O)C1=C(O)C(=O)N(c2ccc(Br)cc2)C1c1cccc(F)c1 (stereo unspecified) | 37* | 1 | 14 | -1 | 6 | -3 | 31 | 4
CCCc1cc(=O)oc2cc(OCC(=O)NC(Cc3ccc(Cl)cc3)C(=O)O)ccc12 (stereo unspecified) | 5 | 6 | 19 | 0 | 10 | -4 | . | .
CCOC(=O)c1c(NC(=O)C2C3C=CC(C3)C2C(=O)O)sc2c1CCC(CC)C2 (stereo unspecified) | 39* | 10 | 7 | -4 | 8 | -3 | 84* | -35
CC(=O)Nc1ccc(Nc2cc(C)nc3ccccc23)cc1 | . | -3 | . | . | . | . | . | .
Cc1ccccc1OCc1n[nH]c(=S)n1-c1cccc(Cl)c1 | 8 | 1 | -102 | -6 | -14 | -3 | . | .
N#Cc1ccncc1Sc1ccc(Cl)cc1 | -7 | 8 | . | -2 | 16 | -1 | . | .
Cc1cc2oc(=O)cc(CN3CCCCC3)c2cc1C(C)C | 3 | 8 | 0 | -6 | -16 | -3 | . | .
CCn1cc(C(=O)O)c(=O)c2cc(F)c(N3CCN(C(=S)NC(=O)c4ccc(F)cc4)CC3)cc21 | -5 | -1 | -8 | -3 | 24 | -1 | . | .
CCn1c(N)[n+](CC(=O)Nc2ccc(SC(F)F)cc2)c2ccccc21 | -69 | -5 | 44 | -1 | 15 | -3 | . | .
CC(C)Nc1ccc(Cl)cc1[N+](=O)[O-] | 41* | -4 | 22 | 4 | 23 | 0 | -12 | 1
Cc1ccc(-n2nc(-c3ccco3)cc2C(=O)O)c(C)c1 | 47* | . | -2 | -2 | 38 | 0 | 26 | -5
CS(=O)(=O)Nc1nnc(Cc2ccccc2)s1 | 5 | 4 | -13 | -4 | 5 | -3 | . | .
COc1ccc(N2CCN(C(=O)CN(c3ccc(OC)cc3)S(=O)(=O)c3ccccc3)CC2)cc1 | -10 | 3 | 53 | -2 | -4 | -2 | . | .
COc1ccc(Cc2nc(C)cc(Cl)n2)cc1[N+](=O)[O-] | 12 | -1 | 39 | -2 | 3 | -4 | . | .
CCC(C(=O)O)n1nnc(-c2ccc(-c3ccc(OC)cc3)cc2)n1 (stereo unspecified) | 39* | -5 | 6 | -1 | 25 | -1 | 62* | -21 | FID counter DR=>79
CC(C)C[C@H](NC(=O)OC(C)(C)C)C(=O)N[C@@H](CO)[C@H](O)[C@@H]1C[C@@H]1C(=O)NC1CC1 | -4 | 1 | 4 | 0 | -5 | -4 | . | .
COc1ccc(N2CC(NC(=O)NCC(C)C)CC2=O)cc1 (stereo unspecified) | 53* | 0 | -13 | -4 | 0 | -2 | -8 | -1
CC1=NN(c2ccccc2)C(=O)/C1=C/C=C/C=C/N(C)C | 39* | -31 | -8 | -2 | -22 | -5 | -16 | 12
COc1cccc(/C=C/C(=O)NNC(=O)c2cc(C)oc2C)c1 | . | 4 | . | . | . | . | . | .
O=C(O)CN1C(=O)/C(=C\c2cc(Br)ccc2OCc2ccc(Cl)cc2)SC1=S | 39* | . | 48 | 1 | 36 | 1 | 67* | 59*
O=C(CSc1n[nH]c(=O)[nH]c1=O)N/N=C/c1ccccc1 | 12 | -5 | -4 | -4 | 9 | -3 | . | .
SMILES | NS3 helicase inh | core dimer inh | PHOSPHO1 inh | VIM-2 inh | SUMO HTRF inh | IMP-1 inhibitor | NS3 helicase cf | DNA FID counter | others
O=C(CCc1nc2ccccc2c(=O)[nH]1)OCC(=O)N1CCc2ccccc21 | 70* | 5 | -20 | -2 | 20 | -2 | -14 | -18
Cc1ccc2cc(C3CC(c4ccco4)=NN3C(=O)CCCC(=O)O)c(Cl)nc2c1 (stereo unspecified) | 51* | 4 | 23 | 2 | 17 | 2 | -30 | -38
Cn1cc(S(=O)(=O)c2ccccc2)c(=O)c2cc(Cl)ccc21 | -1 | -3 | 33 | 1 | 8 | 1 | . | .
CC1CCCCC1NC(=O)COC(=O)c1c2c(nc3ccccc13)/C(=C/c1ccco1)CC2 (stereo unspecified) | 47* | 97* | -5 | 1 | 65* | -3 | 97* | 1 | FID counter DR=>79
CCOC(=O)c1cc2c(C)n(-c3ccc(OCC)cc3)c(C)c2ccc1=O | 55* | 25 | 50 | 1 | -8 | 0 | -12 | -9
CC1(C)Cc2c(C#N)c(N3CCN(C(=O)c4ccco4)CC3)nc(Cc3ccccc3)c2CO1 | 5 | 20 | 2 | -1 | 8 | -2 | . | .
O=c1c2ccccc2nc2ccc(NCc3ccco3)nn12 | 2 | 10 | 21 | 1 | 28 | 1 | . | .
O=C(NNc1nc2ccccc2s1)c1ccccc1F | 51* | 6 | 56 | 0 | -3 | 0 | -6 | 11
Cc1ccc(-c2nc(CNC(=O)c3ccco3)cs2)cc1 | 41* | 23 | 8 | -1 | 14 | -3 | -18 | -10
CCOc1ccsc1C(=O)O | -6 | -17 | 6 | -2 | 12 | -1 | . | .
COC(=O)C1=C(C)Nc2nc3ccccc3n2C1c1cc(OC)c(OC)c(OC)c1 (stereo unspecified) | 10 | -7 | 24 | -1 | 0 | -1 | . | .
CC(C)NC(=O)CN(Cc1ccc(F)cc1)C(=O)CCC(=O)Nc1ccccn1 | 10 | 1 | 6 | -4 | -2 | -3 | . | .
CN(C(=O)CSc1nnc(N)s1)C1CCCCC1 | 37* | -20 | 38 | -2 | 16 | -1 | -7 | 8

Compound activity from PubChem BioAssay.
